Assay results published in the EternaBench riboswitch data.

System: MS2 coat protein
Test: apparent Kd, MS2 coat protein; higher = weaker binding; RNA-MaP array; FMN 200 µM where present
Summary of the method: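 Each design was made on Illumina sequencing-chip clusters by stalled E. coli RNA polymerase and titrated with SNAP-549-labelled MS2 coat protein from 0.7 or 1.5 nM, doubling to 3 µM, in the absence and then the presence of constant ligand. The buffer was 100 mM Tris-HCl pH 7.5, 80 mM KCl, 4 mM MgCl2, BSA, DTT, yeast tRNA and Tween-20. The apparent Kd is the median of filtered per-cluster fits of binding curves, with green signal normalised to red-channel RNA signal and control-cluster median Fmax.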

[1] = designed as: OFF switch for flavin mononucleotide, no ligand
[2] = ligand present: flavin mononucleotide, designed as: OFF switch for flavin mononucleotide
[3] = designed as: ON switch for flavin mononucleotide, no ligand
[4] = ligand present: flavin mononucleotide, designed as: ON switch for flavin mononucleotide

Sequence	apparent Kd [1] [nM]	apparent Kd [2] [nM]	apparent Kd [3] [nM]	apparent Kd [4] [nM]
GAGUACUGAGGAUAUACAUGAGGAUCACCCAUGUGUUCCAACUAGGAAUCUAGAAUAUGUAGAAGGCAGUACUG	223	211	–	–
ACUAUACGAGGAUAUGCUGUCAGUACUCAGAGGUUAGUGUGACAUGAGGAUCACCCAUGUAGAAGGCGUUUACU	40.8	34	–	–
CGAUGUUAUGUCAGGAUAUGCGUUGCGAAAGCGAUGCAGAAGGGACAUGAGGAUCACCCAUGUCCUAACCAUCG	12.3	22.6	–	–
CCGGGCUAGGAGAAGGGCUAGAGUGUGAUAUAUUUGCCCGCGAGCACAUGAGGAUCACCCAUGUAGCAGGAUAUCCAAGCCGAU	7.33	18	–	–
GAGUCGAGUAAUAAAUAAGAUCUACAUGAGGAUCACCCAUGUAAGGAUAUGCAGUGGAAUACACUGCAGAAGGUACAUCUCGAC	15.1	33.4	–	–
UUAUUUAUGCAAGGAUAUCAAUUAUAUACACGUCCUACAUGAGGAUCACCCAUGUUUAGUUUUUUUGAGAAGGUGCAUUGUCGG	–	–	52.1	44.5
UUCUGUGCCCAAAGUUAAAGCACAUGAGGAUCACCCAUGUGAAAGGAUAUGUGGCGUGUAACGUUAUAGAAGGUUCACAAACAA	31.9	105	–	–
UGAGUAGCGUAACAACGCACAUGAGGAUCACCCAUGUCUACACAGGAUAUGCGACGCUCCAGUUAGCAGAAGGGUGAACUCAAA	–	–	78.7	138
GUCAGCUCGUGAGGAUAUACAACACUGAUUCGGCAGUGUAUUAAGAUCACAUGAGGAUCACCCAUGUAGAAGGCACGAGCUGAU	17.2	275	–	–
GGCCCGUAAGGAUAUAAUGCUCAGGUGAAAACCGAGCUCCGUUAGAAGGUACAUGAGGAUCACCCAUGUGAUCG	107	124	–	–
UGGCACUAGGGAGGAUAUGGGAAGAUACAUGAGGAUCACCCAUGUUUAAGAAUGCCGAGAGGCAACUAGAAGGCCCUAGUACCU	–	–	486	19.3
GGAAAACAUGAGGAUCACCCAUGUGAGGAUAUCGAUGUCCAACCACCCGUGCGGGACUCGAGAAGGCACUUGGA	53.4	146	–	–
GCCACAGCAGGAUAUUCAAUAAUUCACAUGAGGAUCACCCAUGUCGAGCGAAAGCUCGAGGGAGAAGGGCUGUGGC	39.5	13.7	–	–
AUCUUGUCAGGAUAUCGUACAAUAUGGAAAACAUAGAGGUACGAGAAGGGACAUGAGGAUCACCCAUGUAAAAC	40.2	84.5	–	–
GGUUGACAAAGUCAACCAUAACGAACAUGAGGAUCACCCAUGUAGGAUAUGCUACUCAAAGAGUAGCAGAAGGACAUGUGUCUU	32.6	161	–	–
AAAAAGUGAGGAUAUACGAGGAGAAACAACAAACAAACAAAACAUGAGGAUCACCCAUGUAGAAGGCACAAAAA	21.1	26.2	–	–
UGGGUAAAUGUAGGAUAUUUAUAUUAAUAAUAUGGAGAAGGACAUGAGGAUCACCCAUGUACAGGGAAUUACCCAUUUCCUCUC	940	877	–	–
AGUAUUGUAGGGUAUCCAACAUGAGGAUCACCCAUGUACCAGAGAAGGACCCGUGCAUUGCUCGGGUAGGAUAUCUGCGCAUCA	19.4	172	–	–
CCUUUUGUAUAAGGAUAUGUAACAAGGUAUAGAUUGGUAGGAUUUGUGCUUACAGAAGGUAUACAUGAGGAUCACCCAUGUCGA	23.1	59.5	–	–
CCUUUGUCAGGAUAUCAGAACGCGCUCGUAGGGAGCGCGAAUGAGAAGGGACAUGAGGAUCACCCAUGUAAAGA	94.7	492	–	–
ACAUGAGGAUCACCCAUGUAUUACAUGGUUAAGUUUAUUAACAGAAGGCGAAAAUACUUAUUGUUCGAGGAUAUGUAAUCAAUU	38	54.3	–	–
AAAUACCGGUGAGGAUAUUUAUAAUAGAACUUUAUGAUAUACAUGAGGAUCACCCAUGUUACUUUAAAGAAGGCAUCGGAUAAA	18.8	15	–	–
GCCUCAAGUGAAGGAUAUACGAGGCCAAAUACAGUAGAAGGUCACAUGAGGAUCACCCAUGUCCCAAAGGGUGCGCAUGCGCUC	40.4	210	–	–
ACCGGGUGUCACGUAUUACCGACAUGAGGAUCACCCAUGUAGGAGGAUAUGCAGACCGAAAUAAAGCAGAAGGCCUACGUUCUC	10.6	46.6	–	–
UUCACCUUAUUUUACAUGAGGAUCACCCAUGUUUUUUUUACGUAGGAUAUCGAUGCUUGUUUAUUCGAGAAGGACGAUGUAAGU	–	–	36.6	32.4
UAUAUAUAGUAAGGAUAUGUAUUUGUUUUAUAAACAGAAGGUACUGACAUGAGGAUCACCCAUGUUUUAGUGUGGGCAUGUAGA	39.5	41.4	–	–
ACCAAGCUAGGAUAUGCUUGGGCUCAAAUAAAUAAACACAAACAUGAGGAUCACCCAUGUAGAAGGAGCUUGCU	12.4	15.5	–	–
AGUAACAGAGGAUAUACUGUUUUAUGUAUUUAUUAUUUUAAACAUGAGGAUCACCCAUGUAGAAGGCUGAAUAA	20.6	20.3	–	–

Sequence	apparent Kd [1] [nM]	apparent Kd [2] [nM]	apparent Kd [3] [nM]	apparent Kd [4] [nM]
GGCUACGUUUCGUAGCAGCUAGGUGAGGAUAUUCAAUUUUUCACAUGAGGAUCACCCAUGUAUGUGAAGAAGGCGCCUAGAAAG	–	–	12.6	4.85
GGAAAGUCAGGAUAUGGAUAAUAAAUACAAAUAGAAACAAACCAGAAGGGACAUGAGGAUCACCCAUGUAAACA	24.1	23.1	–	–
AUAUAACCUAGCAAAAUUUAAUAACAUGAGGAUCACCCAUGUAGAAGGCUGUCCUAAAAUAGGACAGAGGAUAUACGUGCUAGG	5.43	6.73	–	–
GGGUACAUCGAAGGAUAUCAUGUAAAUACAUGAGGAUCACCCAUGUCGAUGGAGACAUCGGAGAUUGAGAAGGCCGAUGUACCG	–	–	338	28.1
GCUAUCGAUGUAGGAUAUGCUAUAGAAACUAUGGCAGAAGGACAUGAGGAUCACCCAUGUCAAUGGAUGGAGAGAAGAGAUGGC	26.7	68.7	–	–
GCGUUCUUGUAGAAGGUACAUGAAUUCUAUUUUUAACACAUGAAACAUGAGGAUCACCCAUGUUGUAAGGAUAUACAUGAACGC	–	–	6.98	5.83
GUAUCUUAUGAGAAGGCGAUCAUGAAACAUGAUCGAGGAUAUCAUGAAAACAUGAGGAUCACCCAUGUAUGGGUAUUAUGGUAC	–	–	63.5	43.7
UGUGCGUUGAUCUUCGAUCGGAGUACAUGAGGAUCACCCAUGUAGGAUAUUCAAAGACGCAGAUAGAAGAAGGACAUAGGUUUC	10.1	11.1	–	–
UGUCGGAGCAGAGGAUAUUACAUGAGGAUCACCCAUGUAUGAACCAAUAGCUGGAAACAGCAAUGUAAGAAGGCCGCUCCGACA	5.82	28.5	–	–
GCCAUCGCAUGAGGAUAUGCUCCCGUUUCGGGAGCAGAAGGCAUGUCAUAUGACAUGAGGAUCACCCAUGUAGCUAAGAUGGCA	–	–	576	17.5
GAUCAUGCAGGAUAUACAUUAACCAUGAAAACAUGGUUGUAACAUGAGGAUCACCCAUGUAGAAGGGCAUGAUC	14.2	21.3	–	–
ACCAGCGAUAUUUCGGUGAGUCAACCAGAAGGGACGAAGCCACAUGAGGAUCACCCAUGUCACUGUCAGGAUAUGGGAAGCGAC	–	–	364	29.5
UGCAUGCUAGGAUAUACGGGACAUUAGGGUUCGUUGUAUGGACAUGAGGAUCACCCAUGUAGAAGGAGCGUGCU	27.4	112	–	–
UUUUUAUUUGCAGGAUAUUGUAUUUUAUUACAUCAAGAAGGGCAUUACAUGAGGAUCACCCAUGUCAUCCUAUGGUUAACUAGU	9.62	9.77	–	–
GGACGUCUCAUUAACAUGAGGAUCACCCAUGUCAAAAGACAUGAGGAUAUGGUUCCUAAUUGGAACCAGAAGGCAUGGACGUCC	–	–	853	67.8
UGGGUCCCAGUCAGGAUAUCGUGCUUUUACAUGCACGAGAAGGGACAUGAGGAUCACCCAUGUCAAGGCGGUCA	102	330	–	–
UUAAAUCAUGUAGGAUAUGCAUGGCGAAGCUACGCAGAAGGACAUGAGGAUCACCCAUGUCUCUCCGUCUGCGUACAGACGGAG	24.6	155	–	–
GGCAUGUAAGGAUAUGUCCCUGAGUGCUUUGCGCUCAGGAAACAGAAGGUACAUGAGGAUCACCCAUGUGAUAA	725	75.9	–	–
ACUGUGUGAGGAUAUCUACGCCAUGUCUUUGACAUGGCGCAAGAGAAGGCACAUGAGGAUCACCCAUGUACUUC	18.4	39.2	–	–
ACUGUCCGAGAGAAGGGAACAUGAGGAUCACCCAUGUUACCUCACCCGGUGACGGAACUCCAAGUUCAGGAUAUCUCGAGCGGU	7.09	12.6	–	–
CAAUAACCCUCAUGUACCUGAGGACAUGAGGAUCACCCAUGUAAGGAUAUAGCCAUUAAAUCUAACUAGAAGGUAUAAAUAACC	1090	552	–	–
CAGUACUGAGGAUAUACAUGAGGAUCACCCAUGUGUUCCAGCUGGGAAACUAGCAAAAGUAGAAGGCAGUACUG	25.5	395	–	–
UGUCGGAGCAGAGGAUAUUACAUGAGGAUCACCCAUGUAUGAACCAAUAGCUGGAAACAGCAAUGUAAGAAGGCUGCUCCGACU	13	174	–	–
AAACAUGUCCGAGGAUAUCUAGAAACAUUUUUAAGAGAAGGCGGACAUGAGGAUCACCCAUGUCUCUCCUCAUCAAAUCCAAGU	15.6	68	–	–
CCGUUACAUGAGGAUCACCCAUGUGAGGAUAUCGGUGUGACUGGCAGCGUGCGGGACUCGAGAAGGCGCUUGGC	48.5	48.4	–	–
GUGGUACAUGAGGAUCACCCAUGUUAGGAUAUCGCGUGAGGUUUUACUUACACACACACGAGAAGGGACGUCUU	47.5	36	–	–
AGCACGAAAGUGCAACGAUGUAGCAGAAGGACAUGAGGAUCACCCAUGUAACGAGUAACUCGAAUGUAGGAUAUGCUACAUCGA	25	157	–	–
